Source: ChEMBL document CHEMBL5029150, “Controlling Intramolecular Interactions in the Design of Selective, High-Affinity Ligands for the CREBBP Bromodomain” (J Med Chem, 2021)
Calls of active or inactive are those of the source. No cut-off for these calls is given here.

What was measured:
[1] = molecular target: T1, CREB-binding protein/Histone acetyltransferase p300 (Homo sapiens) (UniProt Q09472+Q92793); experiment: Inhibition of CREBBP/EP300 in human HCT-116 cells assessed as reduction in H3K27Ac at 10 uM for 6 hrs by Western blot analysis; assay type: cell-based
How it was run: (§1)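 HCT116 human colorectal cancer cells were exposed to ligand at 10 μM for 6, 16 or 24 h. c-Myc, H3K18Ac and H3K27Ac levels were read by western blot, with acetylation marks expressed relative to the t = 0 level.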

[2] = molecular target: Bromodomain-containing protein 4 (Homo sapiens, UniProt O60885); experiment: Binding affinity to human BRD4 bromodomain 1 assessed as dissociation constant by ITC assay
[3] = molecular target: T1, CREB-binding protein/Histone acetyltransferase p300 (Homo sapiens); experiment: Inhibition of CREBBP/EP300 in human HCT-116 cells assessed as reduction in H3K18Ac at 10 uM for 24 hrs by Western blot analysis; assay type: cell-based; how it was run: as §1
[4] = molecular target: T1, CREB-binding protein/Histone acetyltransferase p300 (Homo sapiens); experiment: Inhibition of CREBBP/EP300 in human HCT-116 cells assessed as reduction in c-Myc protein expression at 10 uM for 6 hrs by Western blot analysis; assay type: cell-based; how it was run: as §1
[5] = molecular target: T1, CREB-binding protein/Histone acetyltransferase p300 (Homo sapiens); experiment: Inhibition of CREBBP/EP300 in human HCT-116 cells assessed as reduction in c-Myc expression at 10 uM for 24 hrs by Western blot analysis; assay type: cell-based; how it was run: as §1

T1 sequence (Q09472 whole entry, looked up): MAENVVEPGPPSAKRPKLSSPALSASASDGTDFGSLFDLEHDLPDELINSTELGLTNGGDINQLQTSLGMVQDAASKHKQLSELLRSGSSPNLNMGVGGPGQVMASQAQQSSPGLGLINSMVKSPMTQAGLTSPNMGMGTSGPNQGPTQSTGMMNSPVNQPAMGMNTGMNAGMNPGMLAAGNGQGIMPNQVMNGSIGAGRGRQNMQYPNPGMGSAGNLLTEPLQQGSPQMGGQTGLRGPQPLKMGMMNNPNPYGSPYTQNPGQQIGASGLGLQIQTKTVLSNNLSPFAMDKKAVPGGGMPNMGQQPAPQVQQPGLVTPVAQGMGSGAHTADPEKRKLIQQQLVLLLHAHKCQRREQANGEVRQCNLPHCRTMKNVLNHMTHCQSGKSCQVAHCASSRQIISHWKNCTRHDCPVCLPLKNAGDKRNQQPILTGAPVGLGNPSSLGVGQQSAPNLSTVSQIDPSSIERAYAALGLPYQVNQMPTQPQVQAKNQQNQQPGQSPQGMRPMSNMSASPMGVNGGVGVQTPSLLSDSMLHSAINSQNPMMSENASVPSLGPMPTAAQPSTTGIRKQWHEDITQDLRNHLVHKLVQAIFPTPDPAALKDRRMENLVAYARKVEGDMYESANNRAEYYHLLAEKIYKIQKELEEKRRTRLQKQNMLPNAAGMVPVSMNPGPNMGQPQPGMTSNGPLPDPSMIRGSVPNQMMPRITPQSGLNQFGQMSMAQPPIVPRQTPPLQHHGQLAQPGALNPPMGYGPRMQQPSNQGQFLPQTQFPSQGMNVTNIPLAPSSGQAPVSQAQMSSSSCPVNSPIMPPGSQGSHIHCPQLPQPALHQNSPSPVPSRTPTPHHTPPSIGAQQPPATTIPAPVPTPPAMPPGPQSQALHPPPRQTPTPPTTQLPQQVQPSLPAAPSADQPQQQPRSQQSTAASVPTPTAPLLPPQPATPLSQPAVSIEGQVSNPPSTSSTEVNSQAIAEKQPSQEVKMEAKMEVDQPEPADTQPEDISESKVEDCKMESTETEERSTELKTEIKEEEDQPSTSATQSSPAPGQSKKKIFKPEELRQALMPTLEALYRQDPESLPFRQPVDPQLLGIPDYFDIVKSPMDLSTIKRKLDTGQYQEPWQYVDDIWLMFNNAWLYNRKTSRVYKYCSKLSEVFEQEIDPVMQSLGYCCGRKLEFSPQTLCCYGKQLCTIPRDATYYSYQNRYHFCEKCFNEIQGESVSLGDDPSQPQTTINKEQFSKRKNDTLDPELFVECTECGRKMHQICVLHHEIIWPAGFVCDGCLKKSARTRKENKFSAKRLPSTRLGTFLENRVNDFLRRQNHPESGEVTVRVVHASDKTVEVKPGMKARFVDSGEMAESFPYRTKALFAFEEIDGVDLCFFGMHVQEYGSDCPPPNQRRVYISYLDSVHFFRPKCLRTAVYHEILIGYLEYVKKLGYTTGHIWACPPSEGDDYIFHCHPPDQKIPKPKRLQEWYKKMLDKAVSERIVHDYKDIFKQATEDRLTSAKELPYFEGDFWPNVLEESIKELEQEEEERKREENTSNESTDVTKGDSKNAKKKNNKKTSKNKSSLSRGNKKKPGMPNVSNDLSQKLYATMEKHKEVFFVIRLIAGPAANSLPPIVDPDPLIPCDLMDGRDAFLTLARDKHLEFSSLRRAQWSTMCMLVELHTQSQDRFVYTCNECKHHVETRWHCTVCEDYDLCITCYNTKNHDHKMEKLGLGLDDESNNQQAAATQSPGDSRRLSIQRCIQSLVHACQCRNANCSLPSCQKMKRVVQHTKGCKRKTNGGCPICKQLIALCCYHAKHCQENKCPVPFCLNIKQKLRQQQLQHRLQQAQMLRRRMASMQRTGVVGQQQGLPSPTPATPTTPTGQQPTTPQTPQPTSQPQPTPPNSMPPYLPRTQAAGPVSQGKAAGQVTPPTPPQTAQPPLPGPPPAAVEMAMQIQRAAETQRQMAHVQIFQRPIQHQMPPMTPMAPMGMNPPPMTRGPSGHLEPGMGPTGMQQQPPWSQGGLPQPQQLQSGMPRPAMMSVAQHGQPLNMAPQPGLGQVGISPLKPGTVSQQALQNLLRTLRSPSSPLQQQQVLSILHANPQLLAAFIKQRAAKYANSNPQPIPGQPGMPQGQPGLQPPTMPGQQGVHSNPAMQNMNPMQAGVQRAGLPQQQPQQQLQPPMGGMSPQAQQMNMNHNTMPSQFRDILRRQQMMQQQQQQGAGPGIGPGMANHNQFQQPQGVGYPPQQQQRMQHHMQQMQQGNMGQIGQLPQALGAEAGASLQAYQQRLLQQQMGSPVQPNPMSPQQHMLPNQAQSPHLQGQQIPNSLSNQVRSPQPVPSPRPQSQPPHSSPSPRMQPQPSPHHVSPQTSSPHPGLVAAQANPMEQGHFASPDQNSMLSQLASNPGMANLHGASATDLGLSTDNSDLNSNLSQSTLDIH
T1 sequence (Q92793 whole entry, looked up): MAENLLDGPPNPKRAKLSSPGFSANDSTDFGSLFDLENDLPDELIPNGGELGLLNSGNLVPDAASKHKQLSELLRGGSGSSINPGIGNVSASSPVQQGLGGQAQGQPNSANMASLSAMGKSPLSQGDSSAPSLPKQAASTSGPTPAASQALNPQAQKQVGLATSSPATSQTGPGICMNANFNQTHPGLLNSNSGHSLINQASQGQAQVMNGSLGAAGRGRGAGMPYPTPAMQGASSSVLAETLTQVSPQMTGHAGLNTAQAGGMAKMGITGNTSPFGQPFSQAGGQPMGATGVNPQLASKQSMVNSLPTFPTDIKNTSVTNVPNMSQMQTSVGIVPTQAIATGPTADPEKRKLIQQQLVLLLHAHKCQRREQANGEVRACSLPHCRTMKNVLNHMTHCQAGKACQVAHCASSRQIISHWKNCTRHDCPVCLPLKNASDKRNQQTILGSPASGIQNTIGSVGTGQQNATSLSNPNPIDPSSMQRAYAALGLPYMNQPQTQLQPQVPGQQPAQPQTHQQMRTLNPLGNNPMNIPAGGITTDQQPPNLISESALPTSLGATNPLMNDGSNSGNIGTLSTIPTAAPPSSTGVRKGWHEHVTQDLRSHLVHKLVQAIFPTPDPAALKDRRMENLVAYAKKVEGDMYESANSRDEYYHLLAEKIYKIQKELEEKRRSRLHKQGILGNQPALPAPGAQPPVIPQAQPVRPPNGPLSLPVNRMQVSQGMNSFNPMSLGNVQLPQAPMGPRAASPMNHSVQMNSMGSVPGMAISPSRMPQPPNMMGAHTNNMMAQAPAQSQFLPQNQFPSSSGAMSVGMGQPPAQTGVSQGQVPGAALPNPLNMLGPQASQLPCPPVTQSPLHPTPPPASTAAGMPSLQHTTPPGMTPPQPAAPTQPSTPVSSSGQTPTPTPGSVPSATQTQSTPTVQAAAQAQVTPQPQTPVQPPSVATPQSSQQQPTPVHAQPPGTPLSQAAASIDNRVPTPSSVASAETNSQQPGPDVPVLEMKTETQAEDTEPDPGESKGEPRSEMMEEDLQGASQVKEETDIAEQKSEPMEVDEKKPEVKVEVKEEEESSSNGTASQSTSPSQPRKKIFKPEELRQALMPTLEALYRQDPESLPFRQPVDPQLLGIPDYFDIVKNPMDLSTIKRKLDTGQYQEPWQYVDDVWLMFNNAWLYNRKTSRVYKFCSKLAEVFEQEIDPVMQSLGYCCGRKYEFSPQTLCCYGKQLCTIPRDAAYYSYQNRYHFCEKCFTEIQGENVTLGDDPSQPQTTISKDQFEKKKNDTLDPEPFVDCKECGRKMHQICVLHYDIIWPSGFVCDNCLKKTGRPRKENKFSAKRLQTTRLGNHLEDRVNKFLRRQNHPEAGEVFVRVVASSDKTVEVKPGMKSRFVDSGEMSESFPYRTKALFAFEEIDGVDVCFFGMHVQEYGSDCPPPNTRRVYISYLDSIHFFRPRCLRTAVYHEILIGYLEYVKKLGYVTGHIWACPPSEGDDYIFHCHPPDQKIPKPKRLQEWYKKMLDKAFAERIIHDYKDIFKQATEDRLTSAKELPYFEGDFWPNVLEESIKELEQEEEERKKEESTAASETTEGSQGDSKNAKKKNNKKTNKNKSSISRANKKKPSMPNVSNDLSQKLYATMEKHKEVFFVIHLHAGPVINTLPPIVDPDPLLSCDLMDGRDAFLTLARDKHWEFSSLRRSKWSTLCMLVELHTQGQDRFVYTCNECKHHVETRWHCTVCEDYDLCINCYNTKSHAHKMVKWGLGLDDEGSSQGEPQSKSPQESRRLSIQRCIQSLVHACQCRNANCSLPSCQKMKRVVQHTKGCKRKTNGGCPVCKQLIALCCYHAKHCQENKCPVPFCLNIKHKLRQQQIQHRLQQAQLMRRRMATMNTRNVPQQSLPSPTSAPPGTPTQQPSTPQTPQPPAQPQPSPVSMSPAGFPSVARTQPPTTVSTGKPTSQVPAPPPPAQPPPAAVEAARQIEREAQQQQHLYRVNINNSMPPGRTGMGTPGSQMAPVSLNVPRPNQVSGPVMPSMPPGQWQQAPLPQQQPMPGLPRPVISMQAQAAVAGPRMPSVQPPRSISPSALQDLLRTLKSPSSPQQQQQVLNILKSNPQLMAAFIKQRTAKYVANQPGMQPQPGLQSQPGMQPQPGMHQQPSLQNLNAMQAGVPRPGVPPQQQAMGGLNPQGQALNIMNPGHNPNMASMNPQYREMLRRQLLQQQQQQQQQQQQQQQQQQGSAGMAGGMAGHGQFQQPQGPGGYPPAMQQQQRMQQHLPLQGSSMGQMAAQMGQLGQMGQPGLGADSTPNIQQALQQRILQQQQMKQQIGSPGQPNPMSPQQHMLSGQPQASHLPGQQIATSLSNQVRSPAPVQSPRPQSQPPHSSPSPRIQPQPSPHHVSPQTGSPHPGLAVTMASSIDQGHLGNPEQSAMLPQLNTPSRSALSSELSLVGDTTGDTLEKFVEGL

SMILES | inhibition [1] | Kd [2] | inhibition [3] | inhibition [4] | inhibition [5]
COc1ccc2c(c1)N(CCC/C=C/c1cccc3c1N[C@H](C)CC(=O)N3)CCC2 | 70% | Not Active | 30% | Active | 
COc1ccc2c(c1)N(CCC/C=C/c1cccc3c1N[C@@H](C)CC(=O)N3)CCC2 |  |  |  |  | inactive
